Results as given in the EternaBench riboswitch data.

Key:
[1] = system: MS2 coat protein; assay: apparent Kd, MS2 coat protein; higher = weaker binding; RNA-MaP array; theophylline 2 mM where present
In short: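 Stalled E. coli RNA polymerase produced the designs on Illumina sequencing-chip clusters. SNAP-549-labelled MS2 coat protein was added from 0.7 or 1.5 nM, doubling to 3 µM, without and then with constant ligand, in 100 mM Tris-HCl pH 7.5, 80 mM KCl, 4 mM MgCl2, BSA, DTT, yeast tRNA and Tween-20. The apparent Kd is the median of filtered per-cluster fits of green signal normalised to red-channel RNA signal and control-cluster median Fmax.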

[2] = system: MS2 coat protein; assay: apparent Kd, MS2 coat protein; higher = weaker binding; RNA-MaP array
In short: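 Incubations were done at room temperature with fluorescently labeled MS2 coat protein at 1.5 nM to 3 μM and designed RNAs transcribed on an Illumina sequencing chip from sequenced DNA templates, with or without input ligand. Apparent Kd is the median of binding curves fitted for each cluster. Designs with fewer than 10 measured clusters were excluded.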

[3] = designed as: ON switch for theophylline, no ligand
[4] = ligand present: theophylline, designed as: ON switch for theophylline
[5] = designed as: OFF switch for theophylline, no ligand
[6] = ligand present: theophylline, designed as: OFF switch for theophylline
[7] = designed as: ON switch for flavin mononucleotide, no ligand
[8] = ligand present: flavin mononucleotide, designed as: ON switch for flavin mononucleotide
[9] = designed as: ON switch for tryptophan, no ligand
[10] = ligand present: tryptophan, designed as: ON switch for tryptophan
[11] = designed as: OFF switch for flavin mononucleotide, no ligand
[12] = ligand present: flavin mononucleotide, designed as: OFF switch for flavin mononucleotide

Sequence | apparent Kd [1, 3] | apparent Kd [1, 4] | apparent Kd [1, 5] | apparent Kd [1, 6] | further results
AAAAUAAAUAAAACACGUAACAUGAAGGAUACCAGACCGGAAACGGUCCCUUGGCAGCCUCUACAUGAGGAUCACCCAUGUCGUG | 238 nM | 30.9 nM | – | – | –
AACAUGAGGAUCACCCAUGUAUUGGGUGAUACCAGCCUGAAUAAUGGCCCUUGGCAGCACCGCGCUAACUUUAUGUCUGCGAAAC | 127 nM | 138 nM | – | – | –
AACCGAGGCUAUCCUCUACGACUAUGUGAUACCAGAAUAAUUUUAUUCCCUUGGCAGCAUGACAUGAGGAUCACCCAUGUCUCUU | 39.2 nM | 58.2 nM | – | – | –
AAGCUGCCAAGAACAUGGGUGAAAUGUGAUACCAGCUAGGAAACUAGCCCUUGGCAGCACAUGAGGAUCACCCAUGUAAUAAUAA | – | – | 352 nM | 93.7 nM | –
AAUAACAUGAGGAUCACCCAUGUAAAAGAUACCAGAGUGAUGAUCCUCCCUUGGCAGCUUAAAACGCUAUUGGAAACAAUAGCGA | 80.5 nM | 168 nM | – | – | –
AAUAAGCAGCUGCCUUCCUCAUGAGCAGAUACCAGCUAGGAAACUAGCCCUUGGCAGCUGCAACAUGAGGAUCACCCAUGUAAUA | – | – | 65.8 nM | 73 nM | –
AAUAAGUAUCUGCUAGGUGAUCCAGCAGAUACCAGCUAGGAAACUAGCCCUUGGCAGCUGCAACAUGAGGAUCACCCAUGUAAUA | – | – | 444 nM | 228 nM | –
AAUAUAAGUGUAAUUAUAUGUAUCUCUGAUACCAGACUCUCAUGUGUCCCUUGGCAGCAGUUACAUGAGGAUCACCCAUGUAUUA | 103 nM | 31.9 nM | – | – | –
ACAAGUCCUCAUGAUACCAGCGAUGAGACAAAGUCUCAACAUGAGGAUCACCCAUGUACUCGCCCUUGGCAGCAUACGGUUUUUG | 415 nM | 43.6 nM | – | – | –
ACACCGAAAGGUGCAUUUACCUUAUCAGAUACCAGACUUUACGUUGUCCCUUGGCAGCUGUAUCACAUGAGGAUCACCCAUGUUG | 15.5 nM | 16.5 nM | – | – | –
ACAUGAAGAUUAAUCGUGGGCAUACUCGAUACCAGUAUUUUAACCUACCCUUGGCAGCGACAUGAGGAUCACCCAUGUGAGAUGA | – | – | 21.6 nM | 28.9 nM | –
ACAUGAGGAUCACCCAUGUUCCUCAUUGAUACCAGUGAAUUUAGACGCCCUUGGCAGCGAGUUUUUUUAUAAGAUGUUUUUUUUU | – | – | 545 nM | 1110 nM | –
ACAUGAGGAUCACCCAUGUUCCUCGCCGAUACCAGUGAAGAAUUACGCCCUUGGCAGCGGAAAGAGUAUUUUGGAGAUGAGGUAC | – | – | 69.8 nM | 83.5 nM | –
ACGACGCAUAGUGAUACCAGCACAACAUGAGGAUCACCCAUGUCACAUAUGUUGUAAUAAUGCCCUUGGCAGCACUAUGCGUCAG | 52 nM | 87.3 nM | – | – | –
ACGACGCAUAGUGAUACCAGUAGAACAUGAGGAUCACCCAUGUCUGUGACGCACAAACUCUGCCCUUGGCAGCACUAUGCGUCAG | 10.8 nM | 17.4 nM | – | – | –
ACGAUAGGACAUGAGGAUCACCCAUGUGAUACCAGCCUGGAAACAGGCCCUUGGCAGCACAAAUACUCCAGAAACCUAUCGAAAA | – | – | 258 nM | 417 nM | –
ACGUCACGUUUACUCGUGGUUUCGAUCGAUACCAGUAGCGAGAGUUACCCUUGGCAGCGACAUGAGGAUCACCCAUGUACGAAGA | – | – | 13.5 nM | 18.4 nM | –
ACUUGGUGGUGAUCCCUGCCAAGAGGUGAUACCAGCAUCGAAAGAUGCCCUUGGCAGCACCAACAUGAGGAUCACCCAUGUAAUA | 156 nM | 157 nM | – | – | –
AGCAUACAUUCUGAUACCAGAGACAUGAGGAUCACCCAUGUCCGAUCGUCCUGCCUCAGACUCCCUUGGCAGCAGGAUGUGUGCU | – | – | 13.9 nM | 33.4 nM | –
AGUGUUAUAACUGAUACCAGACCUUUGCUUAUACAUGAGGAUCACCCAUGUAAAAUGGCUGUCCCUUGGCAGCAGAGAAUACACA | 46 nM | 16.5 nM | – | – | –
AGUGUUAUAACUGAUACCAGACUCUCAUGUUUACAUGAGGAUCACCCAUGUUAUUUCUUUGUCCCUUGGCAGCAGAAUUUACACA | 317 nM | 49.3 nM | – | – | –
AUAACAUGAGGAUCACCCAUGUAAGCAGAUACCAGCUAGGAAACUAGCCCUUGGCAGCUGCAAUCCUCAUGUAUUGCAGCUGCAA | – | – | 15.7 nM | 36.2 nM | –
AUACCUAAUGAGUCGUGUAACUUUUCAGAUACCAGACUUUUCGUUGUCCCUUGGCAGCUGUUUUACAUGAGGAUCACCCAUGUUG | – | – | 15.9 nM | 38.1 nM | –
AUACCUAUUGAGUCGUGUUUCUAUUCAGAUACCAGACUUUUCGUUGUCCCUUGGCAGCUGUUUUACAUGAGGAUCACCCAUGUUG | – | – | 15 nM | 17.5 nM | –
AUAUGAUCAUAUGAUACCAGAAAUGGUAUUCCUUUGUUUCUUACAUGAGGAUCACCCAUGUUCCCUUGGCAGCAUAUGAUCAUAU | – | – | 187 nM | 251 nM | –
AUCGUACCUGAUGAUACCAGCAAUUGCUCGUAACAUGAGGAUCACCCAUGUGACCAGUGAUGCCCUUGGCAGCAUGAUCGGUGCA | 53.8 nM | 12.4 nM | – | – | –

Sequence | apparent Kd [1, 3] | apparent Kd [1, 4] | apparent Kd [1, 5] | apparent Kd [1, 6] | further results
AUCGUACCUGAUGAUACCAGCAAUUGCUCGUAACAUGAGGAUCACCCAUGUGAUCAGUGAUGCCCUUGGCAGCAUGAUCGGUGCA | 262 nM | 35.4 nM | – | – | –
AUCUCAUAGAGUGAUACCAGACUACAUGAGGAUCACCCAUGUUACAUUUAAAUAUCAUUUGUCCCUUGGCAGCACAUGAAGUACA | – | – | 28 nM | 18 nM | –
AUGUCGUUGAAUAUAGCGGCUUGGAGUGAUACCAGCAUGAUCCAAUGCCCUUGGCAGCAUAACAUGAGGAUCACCCAUGUUCCAG | 57.6 nM | 74.6 nM | – | – | –
CAGCCUGAUUGGUAAAUCCCUCAUCGUGAUACCAGUCGAGUGAUCGACCCUUGGCAGCACAUGAGGAUCACCCAUGUGCGCGUAA | – | – | 26.7 nM | 29.8 nM | –
CCAUAUGUAACUGAUACCAGUGUACUGACAUGAGGAUCACCCAUGUUGGGUUUUGUUGUACACCCUUGGCAGCAGAAUCAUAUGG | – | – | 62.4 nM | 80.4 nM | –
CUCCGAGGCUAUACUAUCCGCCUCAGUGAUACCAGAAUACCUAUAUUCCCUUGGCAGCAUCACAUGAGGAUCACCCAUGUGCCAU | 12.5 nM | 15.2 nM | – | – | –
CUCGAGUUAUGAGAUACCAGACUAUAGUUUACAUGAGGAUCACCCAUGUUAUGGGUGGUGGUCCCUUGGCAGCUCAUAUGUUUAA | – | – | 60.1 nM | 284 nM | –
UCGGUGUAAGAGAAGGAAGUGUUCGCAGGCCAAGGCUCAUUGGCUACAUGAGGAUCACCCAUGUCUUAGGAUAUCUGCGCUCCG | – | – | – | – | apparent Kd [2, 7]: 45.6 nM; apparent Kd [2, 8]: 16.7 nM
UCGGUUUGUGCAGGAUAUGCUUACACCCUAGAGGCAGAAGGGCAUAUCACAUGAGGAUCACCCAUGUACAAUCGUCCAAGGGCA | – | – | – | – | apparent Kd [2, 7]: 29.8 nM; apparent Kd [2, 8]: 23.4 nM
UCUAACAUGAGGAUCACCCAUGUACCGUCCCGAGGACCGGUACGGCCGCCACUCGUCUUGCUAAAACUGAAGUGAUCACAAGCCU | – | – | – | – | apparent Kd [2, 9]: 20.2 nM; apparent Kd [2, 10]: 30.8 nM
UCUCAUAUGGAAGGAUAUCAUACCUUGUCGAGAUGAGAAGGUCCGUAUGGACAUAACAUGAGGAUCACCCAUGUUUCUUGUGUU | – | – | – | – | apparent Kd [2, 7]: 188 nM; apparent Kd [2, 8]: 128 nM
UCUCUUAAAGCAGGAUAUGAAAUCCACCAGGAAUCAGAAGGGCUCAACGUUACAUGAGGAUCACCCAUGUCCCUUAUGACAAUA | – | – | – | – | apparent Kd [2, 11]: 7.83 nM; apparent Kd [2, 12]: 9.35 nM
UGAAAUUUGGAGAAGGGACGCACGUGGUAGUGGCUACAUGAGGAUCACCCAUGUUAAUUGAUCAGUCAGGAUAUCCGGUUGUUC | – | – | – | – | apparent Kd [2, 11]: 18.1 nM; apparent Kd [2, 12]: 22.1 nM
UGAAUACAUGAGGAUCACCCAUGUUACGACCUCACAGGAUAUCAGAUAAAGGCUCUCAUCUGAGAAGGGUGGCUCC | – | – | – | – | apparent Kd [2, 7]: 63.3 nM; apparent Kd [2, 8]: 38.8 nM
UGACACAUGAGGAUCACCCAUGUCGCGAAACGAGGACCGGUACGGCCGCCACUCGCACAAACUCCUCUCCAGCACCAGCUUUUAG | – | – | – | – | apparent Kd [2, 9]: 19.4 nM; apparent Kd [2, 10]: 15.5 nM
UGAUCUGGCGGAGGAUAUAUGCCAGUAAAACUGAUAGAAGGCCGUGAUAUAACAUGAGGAUCACCCAUGUGAGCUCCUUAGCGA | – | – | – | – | apparent Kd [2, 11]: 20.5 nM; apparent Kd [2, 12]: 18.1 nM
UGCCAGGCACAGAAGGUAGCGUGUCCUCAAGACAUGAGGAUCACCCAUGUGGAAAGAUUAAGACCUAAGGAUAUGUGUAUCACC | – | – | – | – | apparent Kd [2, 11]: 143 nM; apparent Kd [2, 12]: 93.9 nM
UGCGACAAGUGAAUACUUUGUUCUAGAGAUACCAGUUCCCGAGUGAACCCUUGGCAGCUCCCAACAUGAGGAUCACCCAUGUAUU | – | – | – | – | apparent Kd [2, 5]: 14.5 nM; apparent Kd [2, 6]: 28.5 nM
UGGCCAGAACCUUUUGUGGCCACAUGAGGAUCACCCAUGUGCGAGGAUAUCCCAUCCGGUCCGGCGGAGAAGGCGCGUAUCGGC | – | – | – | – | apparent Kd [2, 7]: 34.4 nM; apparent Kd [2, 8]: 30.1 nM
UGUUACAUGAGGAUCACCCAUGUCAGAUGGUCUGGCUAUUACAGAAGGAAUAAAGAACGUCGAGAUUAGGAUAUGUGUAGAUGA | – | – | – | – | apparent Kd [2, 7]: 40.9 nM; apparent Kd [2, 8]: 31.8 nM
UUACACAUGAGGAUCACCCAUGUCUGGGAGCGAGGACCGGUACGGCCGCCACUCGAAUUGUCAGGGCUAUGCCGGACGAUGCAUC | – | – | – | – | apparent Kd [2, 9]: 17.1 nM; apparent Kd [2, 10]: 21.1 nM
UUACUACAUGAGGAUCACCCAUGUGAAAAUUAAACGAAAAGUUAGGAUAUGAAUGGAAAUGCACCUCAGAAGGAACGCGACAAG | – | – | – | – | apparent Kd [2, 7]: 18.4 nM; apparent Kd [2, 8]: 16.9 nM
UUAGUGAUACUAGGAUAUAGGUAAGACUCUUAACUAGAAGGAGUAGGGACGAAUACAUGAGGAUCACCCAUGUGAUUCUGGUUG | – | – | – | – | apparent Kd [2, 11]: 21.6 nM; apparent Kd [2, 12]: 26.3 nM
UUCAUUUUCUAGGAUAUGUACCAGAAAAUAGUUACAGAAGGAGAGACAUGAGGAUCACCCAUGUUGGCAACAGC | – | – | – | – | apparent Kd [2, 11]: 10.7 nM; apparent Kd [2, 12]: 11.6 nM
UUUGCAGUCGAGAAGGCAAACACAUGAGGAUCACCCAUGUAGACGAGGUAUGUUAUUUCGGGAGUUGAGGAUAUCGUGGUAGGU | – | – | – | – | apparent Kd [2, 7]: 27.8 nM; apparent Kd [2, 8]: 13.8 nM
